System: MS2 coat protein
Experiment: apparent Kd, MS2 coat protein; higher = weaker binding; RNA-MaP array; FMN 200 µM where present
Outline: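 In 100 mM Tris-HCl pH 7.5, 80 mM KCl, 4 mM MgCl2, BSA, DTT, yeast tRNA and Tween-20, SNAP-549-labelled MS2 coat protein was titrated from 0.7 or 1.5 nM, doubling to 3 µM, over designs transcribed by stalled E. coli RNA polymerase on Illumina sequencing-chip clusters. This was done first without ligand, then with ligand held constant. After green signal was normalised to red-channel RNA signal and control-cluster median Fmax, the apparent Kd was taken as the median of filtered per-cluster binding-curve fits.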

[1] = designed as: ON switch for flavin mononucleotide, no ligand
[2] = ligand present: flavin mononucleotide, designed as: ON switch for flavin mononucleotide
[3] = designed as: OFF switch for flavin mononucleotide, no ligand
[4] = ligand present: flavin mononucleotide, designed as: OFF switch for flavin mononucleotide

Sequence | apparent Kd [1] | apparent Kd [2] | apparent Kd [3] | apparent Kd [4]
GCUUCUUAAUUUCAAACUUACGAUUCAGAAGGUGAAUUUUACACAUGAGGAUCACCCAUGUUACUCAAGGAUAUGAUUUGACUA | 18.7 nM | 14 nM | – | –
CGGGCGAGAGGAUAUACAUGAGGAUCACCCAUGUGUUUCCAGGCGGUAGCUGUCACGUGUAGAAGGUUUUCCGG | – | – | 18.4 nM | 17.7 nM
CCCUCGGCGUGUAGAUACAUACAUGAGGAUCACCCAUGUGAGAAGGAUAUGCACGCGUGCUGCCGGCAGAAGGUCUAGAUGGUG | – | – | 25.4 nM | 29.8 nM
UGUCCAUAGCAGAAGGACAUGAGGAUCACCCAUGUAAUCAUACAACCAAAUGUAGGAUAUGCUAUGGACUAAGAGCGAAAGCUC | – | – | 7.5 nM | 34.4 nM
UGAAUGUGAGGAUAUGGUGAGUAGUGCCUAAGCGCUGCUCACCAGAAGGCACAUGAGGAUCACCCAUGUACUUG | – | – | 61.7 nM | 192 nM
UGUGAGUUGAUGUUAGAUAGGAGUACAUGAGGAUCACCCAUGUAGGAUAUUCAAAGACGCAGAUAGAAGAAGGACAUAGGUUUC | – | – | 16.1 nM | 14.8 nM
GCGUAAAAGAUCCUAUUUAUCUACAUGAGGAUCACCCAUGUGCAGGAUAUGCUAUAUUUAAUAUAGCAGAAGGGCAAUAACCGC | – | – | 45.6 nM | 248 nM
CCCAUCGCAUGAGGAUAUGCUCCGGUUUCCGGAGCAGAAGGCAUGUCAUAAGACAUGAGGAUCACCCAUGUAGUUAAGAUGGGA | 529 nM | 30.4 nM | – | –
CUGAGCUGAGGAUAUACAUGAGGAUCACCCAUGUGUUCGAGCUUGCGUACAGGCAGAUGUAGAAGGCAGUUCGG | – | – | 26.7 nM | 99.3 nM
GGGCUGUCAGGAUAUGGGCCCGGGCCCGAAAGGGCCCGGGUUUAGAAGGGACAUGAGGAUCACCCAUGUGGCCC | – | – | 32.5 nM | 37.2 nM
AGAUCAACCACAGGAUAUGGCUAGCAUAGCUAGCCAGAAGGGUGGUCGUAUCCAUGUAAAUACAUGAGGAUCACCCAUGUAUCC | 220 nM | 119 nM | – | –
CUCAUUAGUCAGGAUAUCGUGUGGGUAAUUGUACGAGAAGGGACGACAUGAGGAUCACCCAUGUGGUCUUUGAG | – | – | 71 nM | 317 nM
CGGUUGCGCUCCUAUGGUUUGAACAUGAGGAUCACCCAUGUACAGGAUAUAGUAAGAACGCCUUACUAGAAGGGUACGUUCUCG | – | – | 18.9 nM | 22 nM
CAAAAGUAUAACAAUUUCGAGGCACAGGAUAUGAGUGUGCACAUGAGGAUCACCCAUGUUAUAACUUAGAAGGGUGACCAUUGC | 265 nM | 443 nM | – | –
ACCAAUGGAGGAUAUACAUGAGGAUCACCCAUGUAUAACCUACAUAGGUGAAAAUUAUGUAGAAGGCCAUUGGA | – | – | 14.6 nM | 13.4 nM
AAAACUCACGUAGGAUAUCAUUCCUUAAGGUAGUGAGAAGGACGUGACUACAUGUCCUUGAACAUGAGGAUCACCCAUGUAGGC | – | – | 49.5 nM | 55.4 nM
GUGCCUUGGGAGAAGGUUACAUGCAAAGCAUUUAAAGGAUAUUCAUACCGGAAACGGACAUGAGGAUCACCCAUGUGGCACAAA | 870 nM | 145 nM | – | –
AAUGUUUGAUUCCACUUAUACAUGAGGAUCACCCAUGUUAUCGAGGAUAUGCAUUAGAGUGUUUAGCAGAAGGCGAUGUAAAUG | – | – | 7.34 nM | 24.1 nM
UAUAUUAACAAGAAGGCUAACAUGAGGAUCACCCAUGUUGUACAUGGAUAUAGAGGAUAUUGCUAAUAAUUAUUUAUCAUAAUU | – | – | 20.4 nM | 18.3 nM
CGGCUCUCAGGAUAUACCUUGGGUGGCCAACUGUUUCGUUUACAUGAGGAUCACCCAUGUAGAAGGGAGGGCAA | – | – | 53.8 nM | 33 nM
GAACUGAAGCAUGGCUUUAGUCGUACAUGAGGAUCACCCAUGUAGGAUAUGGUAGGCAUAGCUUACUAGAAGGAUAGAGUGAUC | – | – | 187 nM | 63.4 nM

From the EternaBench riboswitch data
